A number with no mark means an inactive call. The source made the active and inactive calls.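 How the source made its calls: active means growth signal loss with fitted half-maximal concentration up to ten times the top valid dose; inconclusive means flat curve with 30 to 70% inhibition, or poor fit; inactive means the rest, including opposite-direction effects.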
Test: single-agent antifungal toxicity against Candida – Alamar Blue fluorescence, dry powder, set 5, counter-screen, dose response (AID 493070)
Details: C. albicans CaCi-2 growth, 48 h; series mostly up to 26 µM
Outline: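 Technique: Alamar Blue fluorescence, Ex 544/Em 590 nm / Material: C. albicans CaCi-2 grown without fluconazole / Schedule: 48 h growth at 37 °C, 2 h dye step / Dosing: pinned compound / Buffer or medium: RPMI-based synthetic defined medium containing MOPS, glucose and uridine / Read-out basis: fungal growth from Alamar Blue RFU, signal loss indicating broad toxicity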

Structure (SMILES) | outcome | activity change, negative = inhibition
COC(=O)Cn1nc(-c2ccccc2)c2ccccc21 | inactive | 
CC1CCN(C(=O)Cn2c3ccc(F)cc3c3nc4n(c(=O)c32)CCCS4)CC1 | inactive | 
COc1ccc(NC(=O)Cn2c3ccccc3c3nc4n(c(=O)c32)CCS4)cc1 | inactive | 
COc1ccc2c(c1)c1nc3n(c(=O)c1n2CC(=O)N1CCC(Cc2ccccc2)CC1)CCS3 | inactive | 
O=c1c2[nH]c3ccc(F)cc3c2nc2n1CCS2 | inactive | 
O=C(Cn1c2ccccc2c2ccncc21)N1CCCCC1 | inactive | 
O=C(Cn1c2ccccc2c2nc3n(c(=O)c21)CCS3)N1CCCC1 | inactive | 
COC(=O)Cn1nc(-c2ccc(Cl)cc2)c2ccccc21 | inactive | 
COC(=O)Cn1nc(-c2ccc(C)cc2)c2ccccc21 | inactive | 
O=C(Cn1c2ccc(F)cc2c2nc3n(c(=O)c21)CCS3)N1CCCCCC1 | inactive | 
N#Cc1cccc(N2CCN(C(=O)c3ccc(Cl)cc3)CC2)n1 | inactive | 
CC1CCN(C(=O)Cn2c3ccccc3c3nc4n(c(=O)c32)CCCS4)CC1 | inactive | 
O=C(O)Cn1nc(-c2ccccc2)c2ccccc21 | inactive | 
CCN(CC)C(=O)Cn1c2ccc(F)cc2c2nc3n(c(=O)c21)CCS3 | inactive | 
O=C(Cn1c2ccccc2c2nc3n(c(=O)c21)CCCS3)c1ccc(F)cc1 | inactive | 
O=C(Cn1c2ccc(F)cc2c2nc3n(c(=O)c21)CCS3)N1CCCCC1 | inactive | 
O=C(Cn1c2ccccc2c2nc3n(c(=O)c21)CCS3)NCCc1ccc(Cl)cc1 | inactive | 
O=C(Cn1c2ccccc2c2nc3n(c(=O)c21)CCS3)N1CCOCC1 | inactive | 
COC(=O)Cn1c(-c2ccccc2)nc2ccccc21 | inactive | 
COc1ccc2c(c1)c1nc3n(c(=O)c1n2CC(=O)N1CCC(C)CC1)CCS3 |  | 0.019% [at 2.6 µM]
CCN(CC)C(=O)Cn1c2ccccc2c2nc3n(c(=O)c21)CCS3 | inactive | 
O=C(Cn1c2ccccc2c2nc3n(c(=O)c21)CCS3)N1CCCCC1 | inactive | 
CC1CCN(C(=O)Cn2c3ccccc3c3nc4n(c(=O)c32)CCS4)CC1 | inactive | 
O=C(Cn1c2ccc(F)cc2c2nc3n(c(=O)c21)CCS3)N1CCCC1 | inactive | 
O=c1c2[nH]c3ccccc3c2nc2n1CCS2 | inactive | 

From PubChem BioAssay AID493070 (Broad Institute, 2011)
